Measured values as given in ChEMBL document CHEMBL1147577, “Design, synthesis, and SAR of anthranilamide-based factor Xa inhibitors incorporating substituted biphenyl P4 motifs” (Bioorg Med Chem Lett, 2004).

Assays:
Coagulation factor X [1] = biological target: T1, Coagulation factor X (Homo sapiens, UniProt P00742); assay: Concentration required to double the lag time of maximum thrombin generation in human plasma-based thrombin generation assay.; assay type: functional, cell-free
Summary of the method: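 Human plasma treated with reptilase, mixed with inhibitor serially diluted from DMSO stock, then chromogenic substrate H-b-Ala-Gly-Arg-p-nitroanilide and CaCl2. Thrombin generation started with 640 pmol/L recombinant tissue factor. Absorbance at 405 nm followed at 37 °C for 22 min. Reported as 2XTG, the inhibitor concentration that doubles the time to maximum thrombin generation.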

Coagulation factor X [2] = biological target: T1, Coagulation factor X; assay: Inhibitory concentration against coagulation factor Xa.
Coagulation factor X [3] = biological target: T1, Coagulation factor X; assay: Inhibition of Coagulation factor X
[4] = Oral bioavailability in rat; assay type: ADME, organism-based; conditions: in vivo
Summary of the method: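 Sprague–Dawley rats given 6 mg/kg orally, with oral bioavailability calculated.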

[5] = biological target: Vitamin K-dependent protein C (Homo sapiens, UniProt P04070); assay: Inhibitory activity against activated protein C was determined
Kallikrein-1 = Kallikrein-1 (Homo sapiens, UniProt P06870); assay: Inhibitory activity against kallikrein was determined
[6] = biological target: Tissue-type plasminogen activator (Homo sapiens, UniProt P00750); assay: Inhibitory activity against tissue type plasminogen activator was determined
Serine protease 1 = Serine protease 1 (Homo sapiens, UniProt P07477); assay: Inhibitory concentration against trypsin was determined
[7] = biological target: Plasminogen (Homo sapiens) (UniProt P00747); assay: Inhibitory activity against plasmin was determined
Sequence of Plasminogen (Homo sapiens) (P00747 whole entry, looked up): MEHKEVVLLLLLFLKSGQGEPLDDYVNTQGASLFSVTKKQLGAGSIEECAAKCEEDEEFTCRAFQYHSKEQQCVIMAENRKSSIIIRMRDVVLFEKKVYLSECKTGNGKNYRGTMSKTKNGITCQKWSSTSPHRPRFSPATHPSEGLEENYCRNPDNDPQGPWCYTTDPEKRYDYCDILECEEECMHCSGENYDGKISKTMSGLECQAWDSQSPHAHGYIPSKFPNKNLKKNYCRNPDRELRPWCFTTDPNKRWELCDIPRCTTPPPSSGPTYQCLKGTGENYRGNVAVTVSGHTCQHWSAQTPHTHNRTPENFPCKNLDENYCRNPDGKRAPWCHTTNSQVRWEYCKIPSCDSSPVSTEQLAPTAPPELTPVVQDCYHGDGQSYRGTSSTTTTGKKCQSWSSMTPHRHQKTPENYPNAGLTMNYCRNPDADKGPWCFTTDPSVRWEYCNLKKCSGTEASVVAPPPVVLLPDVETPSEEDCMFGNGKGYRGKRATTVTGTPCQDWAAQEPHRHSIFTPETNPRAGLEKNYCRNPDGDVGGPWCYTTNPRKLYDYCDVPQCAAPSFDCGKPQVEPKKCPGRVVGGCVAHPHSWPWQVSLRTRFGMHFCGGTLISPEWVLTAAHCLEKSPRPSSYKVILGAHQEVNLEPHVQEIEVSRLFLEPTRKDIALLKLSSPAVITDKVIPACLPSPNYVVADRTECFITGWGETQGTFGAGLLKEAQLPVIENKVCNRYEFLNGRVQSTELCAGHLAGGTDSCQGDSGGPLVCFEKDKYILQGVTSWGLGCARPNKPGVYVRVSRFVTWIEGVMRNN

T1 sequence (P00742 41-179 limits assumed): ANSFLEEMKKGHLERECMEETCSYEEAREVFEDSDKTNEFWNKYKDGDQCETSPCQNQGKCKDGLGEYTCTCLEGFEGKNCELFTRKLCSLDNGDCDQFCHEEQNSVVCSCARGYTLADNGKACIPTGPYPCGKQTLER
T1 sequence (P00742 235-488 limits assumed): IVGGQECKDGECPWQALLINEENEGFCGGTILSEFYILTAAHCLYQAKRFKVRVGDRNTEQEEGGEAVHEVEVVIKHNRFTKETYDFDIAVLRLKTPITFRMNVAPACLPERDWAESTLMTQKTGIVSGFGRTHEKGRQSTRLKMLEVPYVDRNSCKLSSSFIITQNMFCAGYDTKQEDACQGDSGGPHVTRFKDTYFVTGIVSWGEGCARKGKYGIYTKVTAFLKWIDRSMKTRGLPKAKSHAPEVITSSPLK
Sequence of Kallikrein-1 (P06870 whole entry): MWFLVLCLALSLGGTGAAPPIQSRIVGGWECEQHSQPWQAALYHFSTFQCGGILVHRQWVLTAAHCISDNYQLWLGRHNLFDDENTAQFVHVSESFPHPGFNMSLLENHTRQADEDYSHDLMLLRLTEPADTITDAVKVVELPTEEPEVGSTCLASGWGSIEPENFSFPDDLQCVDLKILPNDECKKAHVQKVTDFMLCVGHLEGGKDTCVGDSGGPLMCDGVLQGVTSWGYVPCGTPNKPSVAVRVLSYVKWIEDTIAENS
Sequence of Tissue-type plasminogen activator (P00750 whole entry): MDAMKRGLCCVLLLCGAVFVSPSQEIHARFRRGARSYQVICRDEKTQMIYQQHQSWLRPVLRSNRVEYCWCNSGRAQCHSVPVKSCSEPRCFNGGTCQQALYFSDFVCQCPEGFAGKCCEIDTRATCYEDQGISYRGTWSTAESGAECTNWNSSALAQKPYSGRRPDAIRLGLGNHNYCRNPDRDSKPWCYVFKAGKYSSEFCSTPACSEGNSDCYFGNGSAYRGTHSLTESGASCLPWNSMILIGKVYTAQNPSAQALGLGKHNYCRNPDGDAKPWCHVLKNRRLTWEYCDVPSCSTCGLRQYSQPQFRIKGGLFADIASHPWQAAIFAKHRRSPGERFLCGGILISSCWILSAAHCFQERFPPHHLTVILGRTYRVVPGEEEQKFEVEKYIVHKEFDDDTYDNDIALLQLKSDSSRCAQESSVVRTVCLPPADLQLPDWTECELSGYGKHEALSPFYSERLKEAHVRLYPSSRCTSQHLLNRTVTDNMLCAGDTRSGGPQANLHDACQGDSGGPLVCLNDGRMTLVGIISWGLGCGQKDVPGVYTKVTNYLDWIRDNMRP
Sequence of Serine protease 1 (P07477 whole entry): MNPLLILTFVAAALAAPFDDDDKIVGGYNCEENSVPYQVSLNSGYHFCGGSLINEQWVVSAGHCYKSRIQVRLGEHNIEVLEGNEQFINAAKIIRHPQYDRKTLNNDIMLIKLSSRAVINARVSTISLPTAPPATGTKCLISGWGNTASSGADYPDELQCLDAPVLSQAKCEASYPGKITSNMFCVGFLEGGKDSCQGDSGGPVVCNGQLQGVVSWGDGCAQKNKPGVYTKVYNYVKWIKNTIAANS
Sequence of Vitamin K-dependent protein C (P04070 43-197 limits assumed): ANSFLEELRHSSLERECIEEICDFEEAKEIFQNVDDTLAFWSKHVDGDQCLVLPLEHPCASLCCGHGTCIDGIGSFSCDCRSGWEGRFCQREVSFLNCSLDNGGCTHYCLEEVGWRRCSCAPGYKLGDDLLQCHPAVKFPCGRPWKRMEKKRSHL
Sequence of Vitamin K-dependent protein C (P04070 212-461 limits assumed): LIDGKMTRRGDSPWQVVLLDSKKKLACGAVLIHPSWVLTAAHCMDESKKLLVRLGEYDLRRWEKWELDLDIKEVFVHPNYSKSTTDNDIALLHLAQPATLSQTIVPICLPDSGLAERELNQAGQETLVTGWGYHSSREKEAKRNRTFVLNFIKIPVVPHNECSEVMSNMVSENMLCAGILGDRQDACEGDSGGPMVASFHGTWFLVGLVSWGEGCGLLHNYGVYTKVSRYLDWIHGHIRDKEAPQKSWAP

| Compound | Activity (Coagulation factor X [1]) [µM] | IC50 (Coagulation factor X [2]) [nM] | other results |
| --- | --- | --- | --- |
| N=C(N)NCc1ccccc1-c1ccc(C(=O)Nc2ccc(Cl)cc2C(=O)Nc2ccc(Cl)cn2)cc1 | > 5 | – | – |
| O=C(Nc1ccc(Cl)cc1C(=O)Nc1ccc(Cl)cn1)c1ccc(-c2cccc(N3CCCCC3)c2)cc1 | – | 16 | – |
| O=C(Nc1ccc(Cl)cc1C(=O)Nc1ccc(Cl)cn1)c1ccc(-c2ccccc2N2CCNCC2)cc1 | > 5 | 4.1 | Ki (Coagulation factor X [3]): 1 nM |
| O=C(Nc1ccc(Cl)cc1C(=O)Nc1ccc(Cl)cn1)c1ccc(-c2cccc(N3CCOCC3)c2)cc1 | – | 74 | – |
| NC(N)=NCc1ccccc1-c1ccc(C(=O)Nc2ccc(Cl)cc2C(=O)Nc2ccc(Cl)cn2)cc1 | – | 1.2 | bioavailability [4]: < 1%; Ki (Coagulation factor X [3]): 0.3 nM |
| NS(=O)(=O)c1ccccc1-c1ccc(C(=O)Nc2ncccc2C(=O)Nc2ccc(Cl)cn2)cc1 | > 5 | 48 | – |
| O=C(Nc1ccc(Cl)cc1C(=O)Nc1ccc(Cl)cn1)c1ccc(-c2cccc(N3CCC(O)CC3)c2)cc1 | – | 7 | – |
| CN(C)C(=N)c1ccc(-c2ccc(C(=O)Nc3ccc(Cl)cc3C(=O)Nc3ccc(Cl)cn3)cc2)cc1 | – | 60 | – |
| Nc1ccc(NC(=O)c2ccc(-c3ccccc3S(N)(=O)=O)cc2)c(C(=O)Nc2ccc(Br)cn2)c1 | 2.8 | 4.6 | – |
| NS(=O)(=O)c1ccccc1-c1ccc(C(=O)Nc2ccc(-n3ccnc3)cc2C(=O)Nc2ccc(Br)cn2)cc1 | – | 128 | – |
| O=C(Nc1ccc(Cl)cc1C(=O)Nc1ccc(Cl)cn1)c1ccc(-c2ccccc2N2CCCCC2)cc1 | – | 2.8 | – |
| NS(=O)(=O)c1ccccc1-c1ccc(C(=O)Nc2cnccc2C(=O)Nc2ccc(Cl)cn2)cc1 | 4.9 | 23 | – |
| CN(C)c1cccc(-c2ccc(C(=O)Nc3ccc(Cl)cc3C(=O)Nc3ccc(Cl)cn3)cc2)c1 | – | 3.5 | – |
| O=C(Nc1ccc(Cl)cc1C(=O)Nc1ccc(Cl)cn1)c1ccc(-c2ccccc2N2CCC(O)CC2)cc1 | > 5 | 1 | bioavailability [4]: 32%; Ki (Coagulation factor X [3]): 0.2 nM |
| O=C(Nc1ccc(Cl)cc1C(=O)Nc1ccc(Cl)cn1)c1ccc(-c2ccccc2N2CCCC2)cc1 | – | 2.8 | – |
| CN(C)C(=N)c1ccccc1-c1ccc(C(=O)Nc2ccc(Cl)cc2C(=O)Nc2ccc(Cl)cn2)cc1 | 1.4 | 0.2 | Ki (Coagulation factor X [3]): 0.1 nM |
| O=C(Nc1ccc(Cl)cc1C(=O)Nc1ccc(Cl)cn1)c1ccc(-c2ccccc2N2CCCNCC2)cc1 | > 5 | 5.6 | Ki (Coagulation factor X [3]): 1.8 nM |
| CNc1ccccc1-c1ccc(C(=O)Nc2ccc(Cl)cc2C(=O)Nc2ccc(Cl)cn2)cc1 | – | 4.1 | – |
| CC(N)=NCc1ccccc1-c1ccc(C(=O)Nc2ccc(Cl)cc2C(=O)Nc2ccc(Cl)cn2)cc1 | – | 0.7 | bioavailability [4]: < 1%; Ki (Coagulation factor X [3]): 0.1 nM |
| NS(=O)(=O)c1ccccc1-c1ccc(C(=O)Nc2ccccc2C(=O)Nc2ccc(Cl)cn2)cc1 | > 5 | 6.7 | – |
| CC(=N)NCc1ccccc1-c1ccc(C(=O)Nc2ccc(Cl)cc2C(=O)Nc2ccc(Cl)cn2)cc1 | > 5 | – | – |
| CN(C)c1ccccc1-c1ccc(C(=O)Nc2ccc(Cl)cc2C(=O)Nc2ccc(Cl)cn2)cc1 | > 5 | 0.9 | bioavailability [4]: 100%; Ki (Coagulation factor X [3]): 0.1 nM |
| NS(=O)(=O)c1ccccc1-c1ccc(C(=O)NCCC(=O)Nc2ccc(Br)cn2)cc1 | – | 12 | – |
| N=C(N)NCc1cccc(-c2ccc(C(=O)Nc3ccc(Cl)cc3C(=O)Nc3ccc(Cl)cn3)cc2)c1 | > 5 | 9.5 | bioavailability [4]: < 1% |
| N=C(N)c1cccc(-c2ccc(C(=O)Nc3ccc(Cl)cc3C(=O)Nc3ccc(Cl)cn3)cc2)c1 | > 5 | 1.6 | bioavailability [4]: < 1%; Ki (Coagulation factor X [3]): 0.7 nM |

| Compound | Activity (Coagulation factor X [1]) [µM] | IC50 (Coagulation factor X [2]) [nM] | other results |
| --- | --- | --- | --- |
| NCc1ccccc1-c1ccc(C(=O)Nc2ccccc2C(=O)Nc2ccc(Cl)cn2)cc1 | – | 67 | – |
| Nc1ccc(C(=O)Nc2ccc(Br)cn2)c(NC(=O)c2ccc(-c3ccccc3S(N)(=O)=O)cc2)c1 | > 5 | 6.2 | – |
| CN1CCN(c2ccc(NC(=O)c3ccc(-c4ccccc4S(N)(=O)=O)cc3)c(C(=O)Nc3ccc(Br)cn3)c2)CC1 | – | 1550 | – |
| CN1CCCN(c2ccccc2-c2ccc(C(=O)Nc3ccc(Cl)cc3C(=O)Nc3ccc(Cl)cn3)cc2)CC1 | > 5 | 3.1 | Ki (Coagulation factor X [3]): 0.8 nM |
| CNc1cccc(-c2ccc(C(=O)Nc3ccc(Cl)cc3C(=O)Nc3ccc(Cl)cn3)cc2)c1 | – | 2.3 | – |
| Nc1cccc(-c2ccc(C(=O)Nc3ccc(Cl)cc3C(=O)Nc3ccc(Cl)cn3)cc2)c1 | – | 1.9 | – |
| CC(=N)NCc1cccc(-c2ccc(C(=O)Nc3ccc(Cl)cc3C(=O)Nc3ccc(Cl)cn3)cc2)c1 | > 5 | 4.4 | Ki (Coagulation factor X [3]): 1.8 nM |
| O=C(Nc1ccc(Cl)cc1C(=O)Nc1ccc(Cl)cn1)c1ccc(-c2cccc(N3CCCNCC3)c2)cc1 | – | 32 | – |
| O=C(Nc1ccc(Cl)cc1C(=O)Nc1ccc(Cl)cn1)c1ccc(-c2cccc(N3CCNCC3)c2)cc1 | – | 39 | – |
| CN1CCCN(c2cccc(-c3ccc(C(=O)Nc4ccc(Cl)cc4C(=O)Nc4ccc(Cl)cn4)cc3)c2)CC1 | – | 22 | – |
| Nc1ccccc1-c1ccc(C(=O)Nc2ccc(Cl)cc2C(=O)Nc2ccc(Cl)cn2)cc1 | > 5 | – | Ki (Coagulation factor X [3]): 0.2 nM |
| NS(=O)(=O)c1ccccc1-c1ccc(C(=O)Nc2cccnc2C(=O)Nc2ccc(Cl)cn2)cc1 | > 5 | 26 | – |
| CC(=O)Nc1ccc(NC(=O)c2ccc(-c3ccccc3S(N)(=O)=O)cc2)c(C(=O)Nc2ccc(Br)cn2)c1 | – | 370 | – |
| O=C(Nc1ccc(Cl)cc1C(=O)Nc1ccc(Cl)cn1)c1ccc(-c2cccc(N3CCCC3)c2)cc1 | – | 5.3 | – |
| NS(=O)(=O)c1ccccc1-c1ccc(C(=O)Nc2ccncc2C(=O)Nc2ccc(Cl)cn2)cc1 | 2.2 | 18 | – |
| O=C(Nc1ccc(Cl)cc1C(=O)Nc1ccc(Cl)cn1)c1ccc(-c2ccccc2N2CCOCC2)cc1 | – | 4.1 | – |
| N=C(N)c1ccc(-c2ccc(C(=O)Nc3ccc(Cl)cc3C(=O)Nc3ccc(Cl)cn3)cc2)cc1 | – | 66 | – |
| O=C(Nc1ccc(Cl)cc1C(=O)Nc1ccc(Cl)cn1)c1ccc(-c2ccccc2N2CCC(C(=O)O)CC2)cc1 | > 5 | 0.4 | Ki (Coagulation factor X [3]): 0.012 nM |
| CN(C)C(=N)c1cccc(-c2ccc(C(=O)Nc3ccc(Cl)cc3C(=O)Nc3ccc(Cl)cn3)cc2)c1 | > 5 | 2 | Ki (Coagulation factor X [3]): 1 nM |
| CN1CCN(c2ccccc2-c2ccc(C(=O)Nc3ccc(Cl)cc3C(=O)Nc3ccc(Cl)cn3)cc2)CC1 | > 5 | 3.5 | Ki (Coagulation factor X [3]): 0.9 nM |
| Nc1ccc(NC(=O)c2ccc(-c3ccccc3S(N)(=O)=O)cc2)c(C(=O)Nc2ccc(Cl)cn2)c1 | 3 | 6.7 | – |
| CN1CCN(c2cccc(-c3ccc(C(=O)Nc4ccc(Cl)cc4C(=O)Nc4ccc(Cl)cn4)cc3)c2)CC1 | – | 23 | – |
| O=C(Nc1ccc(Cl)cc1C(=O)Nc1ccc(Cl)cn1)c1ccc(-c2cccc(N3CCC(C(=O)O)CC3)c2)cc1 | – | 1.8 | – |
| NS(=O)(=O)c1ccccc1-c1ccc(C(=O)Nc2ccccc2C(=O)Nc2ccc(Br)cn2)cc1 | > 5 | 3.4 | IC50 [5]: > 10000 nM; IC50 (Kallikrein-1): 2100 nM; IC50 [6]: > 10000 nM; IC50 (Serine protease 1): > 10000 nM; IC50 [7]: > 10000 nM |
